Test results from the RNAGym collection of RNA variant scans (doi:10.1126/science.aae0568).
Variants at the floor of the assay were thinned out.

B1: tRNA (parent)
chain: GUUCCGUUGGCGUAAUGGUAACGCGUCUCCCUCCUAAGGAGAAGACUGCGGGUUCGAGUCCCGUACGGAACG

Variants of: B1
Assay: yeast fitness relative to wild type (ratio to wild type); higher = fitter; tRNA-Arg(CCU), competitive growth, 37 C, YPD
Procedure, shortened: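 Gene amplicons from the start population and from each of six end populations were read by 100-nucleotide paired-end sequencing. Those end populations came from pooled Saccharomyces cerevisiae strains carrying tRNA-Arg(CCU) gene variants at the native locus, competed in YPD at 37°C for 24 hours. Fitness relative to wild type was worked out from changes in genotype frequencies. Genotypes needed ≥ 100 starting reads, and estimates < 0.5 were set to 0.5.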

| Variant | yeast fitness |
| --- | --- |
| A20G U54G A57U | ≤ 0.5 |
| A20G A36C C49G U54C | ≤ 0.5 |
| U19C U26G A57G | ≤ 0.5 |
| A20U C29U C49G C55A C66U | ≤ 0.5 |
| A20U C30U A57G A65U | ≤ 0.5 |
| A20G C49U C61G | 0.617 |
| A20U C22U U47A | ≤ 0.5 |
| A20C A43C G68U | ≤ 0.5 |
| U19G G58C G67C | 0.61 |
| A20C C46G A70G | 0.668 |
| U19G C61G | 0.575 |
| A20U C30U C31G A43G G44A U47A C49G | 0.595 |
| U19G C34A | 0.87 |
| A20G C22U G50C G63C G67C | ≤ 0.5 |
| A20U C34A C66A | ≤ 0.5 |
| A20U U32C C55U | 0.55 |
| A20G A40G G50C | 0.574 |
| A20G G58C | 1 |
| A20G U64G G68A A70C | ≤ 0.5 |
| A20U U26C U47C | 0.534 |
| A21C C24U U26A G38C C46G C62U A65C | ≤ 0.5 |
| A20C U28A | 0.672 |
| A20C C27A G52A | ≤ 0.5 |
| A20C A36G G48A C49U | ≤ 0.5 |

| Variant | yeast fitness |
| --- | --- |
| A20C G67U | 0.754 |
| A20G C27A C31A | ≤ 0.5 |
| A20C C31U A40G G52C A65G | 0.551 |
| A20U C62U A65C | 0.682 |
| A20G A40U | 0.92 |
| A20G A40C | 0.803 |
| A20C C24G C27A G44A U59G A65C | ≤ 0.5 |
| A20C A21G A57G | 0.744 |
| A20C C27U C66U G67C | ≤ 0.5 |
| A20C U35C G51C A57G C60G A70U | ≤ 0.5 |
| A20G C60U A69U | 0.592 |
| A20C A45U C55U | ≤ 0.5 |
| A20G G23C A69C | ≤ 0.5 |
| A20C U32A C34G A57C C66U | ≤ 0.5 |
| A20U A70G | 0.918 |
| A20U A21G C61U | ≤ 0.5 |
| A20C C46A | 1.04 |
| A20G G67A A69C | 0.563 |
| A20G G50A | 0.905 |
| U19G G41A G48C C49U A57C A70U | ≤ 0.5 |
| A21C C30G | 0.6 |
| A20U G68A | 0.843 |
| A20U G68C | 0.86 |
| A20C U64A G67A | ≤ 0.5 |

| Variant | yeast fitness |
| --- | --- |
| A20C C24A C27A A36C | ≤ 0.5 |
| A20U A45U A69U | 0.726 |
| A21C A69C | 0.809 |
| A20C A21U C30U C31A G63A | 0.628 |
| A20U G44U A57U G58A C66G | 0.518 |
| A20G G23C C31U A57U C66U | ≤ 0.5 |
| U19G A43U C66A | 0.6 |
| A20U U26C C62G | ≤ 0.5 |
| A20G A57C | 0.642 |
| A20G C29G G63C | ≤ 0.5 |
| U19G A43U G51U A65G G68A | ≤ 0.5 |
| A20C C27U A36G | 0.62 |
| A20G A37C A40G C49U | ≤ 0.5 |
| A20C G56A A65G C66U | 0.562 |
| A20U A21U C34G G63C | ≤ 0.5 |
| A21C A40U C55G C66G | ≤ 0.5 |
| A20U U32A A65C | ≤ 0.5 |
| A20C U53A | 0.767 |
| A20C A37G C49G U53A C60U A69C | 0.57 |
| A20C G25A C31G C33U C34U G41C C60A C66U | ≤ 0.5 |
| A20C C61U A69U | 0.61 |
| U19G U32G G51C A57U | ≤ 0.5 |
| A20G C34U A40U A42U | ≤ 0.5 |
| A21C A36U G48A | ≤ 0.5 |

| Variant | yeast fitness |
| --- | --- |
| A21C A42U A45U | 0.646 |
| A20G G67U A69C | ≤ 0.5 |
| A20U A37U G41C C46G | ≤ 0.5 |
| A20G A21G C29G | 0.543 |
| A20U C60G C61U | ≤ 0.5 |
| A20C C30G | 0.612 |
| A20G C22G C30U U54C | ≤ 0.5 |
| A21C C22G G38C A57C | 0.524 |
| A20G C31G C60G | ≤ 0.5 |
| A20U A21C G67A | ≤ 0.5 |
| A20C C29U U32A | ≤ 0.5 |
| A20U C27G C29U | ≤ 0.5 |
| U19G U47C U64G | 0.536 |
| U19G A37G A65U | 0.61 |
| A20G A42C A45C | ≤ 0.5 |
| A20G G25C C33G C60A | ≤ 0.5 |
| A20G A40U G52A C55A | 0.529 |
| A20G C24A A42U | 0.546 |
| A20C C29G G51A | 0.646 |
| A20C C29U C49G | 0.612 |
| A20C G68A | 0.843 |
| A20G C24U G56A C66G | ≤ 0.5 |
| A20G C29G C49U G68A | ≤ 0.5 |
| A20C C46A C49G G63A | ≤ 0.5 |

| Variant | yeast fitness |
| --- | --- |
| A20G A65U G68C | 0.556 |
| A20G G50C G63C G67C | ≤ 0.5 |
| A21C C22U G38C A40C C62A | 0.559 |
| A20U U35C A36G C55G | 0.578 |
| A20C G25C G38C A43G | ≤ 0.5 |
| A20C G52C | 0.583 |
| A21C A42G | 0.751 |
| A21C C22G A69C | ≤ 0.5 |
| A20C U54G | 0.539 |
| A20U A40G | 0.903 |
| A20U A21G C27G | ≤ 0.5 |
| A20U C30A | 0.795 |
| A20U C29U C49G C55A G68C | ≤ 0.5 |
| A20U C33A | 0.653 |
| A20U C33U | 0.675 |
| A20C C30A A65C | 0.583 |
| A20U C22U | 0.716 |
| A20U A40U G44C U53G | ≤ 0.5 |
| A20U C24A G51C | ≤ 0.5 |
| U19C U35G A43G | 0.598 |
| U19C U47A A57C | ≤ 0.5 |
| A20U U26A | 0.754 |
| A20C C24G C33G A42U A57C G67C | 0.645 |
| A20G A21U A42C | 0.547 |

| Variant | yeast fitness |
| --- | --- |
| A20G C24G U32C G51A | ≤ 0.5 |
| A20G C29G G68A | ≤ 0.5 |
| A20G A45U G63C | 0.539 |
| A20C A70G | 0.925 |
| A21C A43U G50A G52U A69C | 0.554 |
| A20C G41C C66G | ≤ 0.5 |
| A20U C30U U35G A36U | ≤ 0.5 |
| A21C A40C | 0.734 |
| A20U C30U C34G U53C A57U G67C | ≤ 0.5 |
| A21C C27U A57G C62U | 0.507 |
| A20C C29U C49G A70U | ≤ 0.5 |
| U19C G58C C61U C66U | 0.529 |
| A20G A57G C62U A69G | 0.772 |
| A20U C29A | 0.797 |
| A20G G25A C34A A36G G50C | ≤ 0.5 |
| U19G A65U | 0.99 |
| U19G C22U A70U | 0.746 |
| A20C C55G | 0.59 |
| A20G G25A C62U A65C | 0.813 |
| U19G G38C A57U | 0.552 |
| A20U G44C A45G | 0.596 |
| A20C C60U A69U | 0.617 |
| A20G A21U A70U | ≤ 0.5 |
| A20G A57C C62G C66G | ≤ 0.5 |

| Variant | yeast fitness |
| --- | --- |
| A20U U26C C33A C62A A69U | ≤ 0.5 |
| A20U U54C | 0.758 |
| A20G C60U | 0.744 |
| A20G C55U | 0.82 |
| A21C C30A A42C G48C C49U U54C | 0.598 |
| A20C C30G C33G | ≤ 0.5 |
| A20U G63A | 0.932 |
| U19C U28C C49A | 0.584 |
| A20C C61U | 0.806 |
| A20C A57C C60A | ≤ 0.5 |
| A20C U54C C55U | ≤ 0.5 |
| A20C U26G | 0.572 |
| U19G G41C C66U | ≤ 0.5 |
| A20C A69U | 1.04 |
| A20G G23A A65G | 0.574 |
| A20U C31G A40C | ≤ 0.5 |
| A20G C33U G39A A57G U59C | 0.517 |
| A20U A36G G68A | 0.574 |
| A20C G68A A70C | 0.522 |
| A20U C22A C61A C62G G68A | ≤ 0.5 |
| A21C A40U A45G A65C | 0.547 |
| A21C A43G G48C | ≤ 0.5 |
| A21C A45G | 0.918 |
